Measurements from article PMC4505548 (Organic & biomolecular chemistry, 2008).

Target: Neisseria meningitidis CSS (NmCSS), CMP-sialic acid synthetase (Neisseria meningitidis, UniProt P0A0Z8)
Assay: capillary electrophoresis UV assay of CMP-Neu5Ac formation
Assay type: biochemical
Details: 1000 µM; 1 mM CTP, 1 mM Neu5Ac, 20 mM MgCl2, Tris-HCl pH 8.5, 37 °C, 15 min
Method in brief: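 Purified recombinant NmCSS (1.25 ng) in 200 mM Tris-HCl pH 8.5 with CTP, Neu5Ac and MgCl2, reacted with test compound at 1 mM for 15 min at 37 °C. Stopped with 10% SDS on ice (final 1% SDS). CMP-Neu5Ac measured by capillary electrophoresis with UV detection. Percent conversion calculated from a UV response standard curve of CTP and CMP-Neu5Ac.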

Sequence of Neisseria meningitidis CSS (NmCSS), CMP-sialic acid synthetase (P0A0Z8 whole entry): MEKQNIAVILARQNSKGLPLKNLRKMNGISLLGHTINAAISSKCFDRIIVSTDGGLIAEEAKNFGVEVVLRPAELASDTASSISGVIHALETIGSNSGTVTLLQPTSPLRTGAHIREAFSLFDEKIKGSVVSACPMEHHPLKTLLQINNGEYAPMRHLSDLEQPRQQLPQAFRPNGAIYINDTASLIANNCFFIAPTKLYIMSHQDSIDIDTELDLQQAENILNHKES

Row | Substance | % Inhibition [%]
1 | Saturated sulfo-UDP [compound 22] | 35 ± 2
2 | Sulfo-UTP [compound 19] | 33 ± 5
3 | Sulfo-CDP [compound 5] | 47 ± 2
4 | Saturated sulfo-CDP [compound 12] | 55 ± 4
5 | Sulfo-CTP [compound 4] | 39 ± 2
